For data set [1] the following is noted: cited from earlier work.
Data set [2] relates to c-Met-dependent non-small cell lung cancer (NSCLC) and other tumor models. The conditions noted are these: SCC244 at 10 mg/kg; cited from earlier work.
The conditions of data set [3]: no reference given, cited from earlier work.
Data set [4] is classed as in vivo, human. The procedure, abridged:
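Three-period crossover in 18 healthy males aged 18–45 y with a 14-day washout. Dosing was fasted, or within 30 min of starting a high-fat/high-calorie or low-fat meal, with 240 mL water and no food for ≥4 h. EDTA plasma was sampled 0–168 h and assayed by LC-MS/MS (MRM, d6 internal standard). NCA gave parameters; log-transformed values were fitted by mixed-effects model for geometric mean ratios with 90% CI.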

A short description of a further data set: Safety evaluation. Type of data set: in vivo, human. Particulars: single oral 300 mg. The procedure, abridged:
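Each of the three dosing periods had 8 days of post-dose follow-up. Monitoring covered physical examination, vital signs, 12-lead ECG, haematology, urinalysis, biochemistry, coagulation and adverse events. Vital signs and ECG were taken within 1 h pre-dose, at 3 h ±30 min post-dose, and daily at other visits. Adverse events were graded by NCI CTCAE v5.0. All 18 dosed subjects formed the safety set.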

Setting [5] is: single oral 300 mg, fasting, n=18.
The mark [6] stands for this setting: single oral 300 mg, high-fat meal, n=17.
Where [7] appears, read: single oral 300 mg, low-fat meal, n=18.
[8] abbreviates: single oral 300 mg, n=17, bioavailability analysis set.

These results are taken from publication PMC10013581 (Drug Design, Development and Therapy, 2023).

Values joined by “and” are separate entries in the source; they are usually repeats but may differ in a detail not shown here. Equal values may be shown once. Read-outs that look alike come from different tables or passages of the source.

As for `CS(=O)(=O)CCNCc1ccc(-c2ccc3ncnc(Nc4ccc(OCc5cccc(F)c5)c(Cl)c4)c3c2)o1` [Lapatinib], in data set [1], the “Bioavailability increase with a high-fat meal” value was 161% and the “Bioavailability increase with a low-fat meal” value is given as 80%.
A word on the Tmax: it is the time at which the peak concentration occurs. In general, AUC(0-inf) refers to total exposure, with the tail of the curve extrapolated. One may read the AUC(0-t) as the area under the concentration-time curve up to a stated or last time point. Low readings indicate low exposure, high ones high exposure. Usually Cmax stands for the maximum level reached in the sampled fluid or tissue. Usually half-life stands for the time in which the quantity being followed falls by half. High values mean slow loss, low ones fast loss. Consider `Cn1cc(-c2cnc3cnn(S(=O)(=O)c4cnc5ccc(-c6cnn(C)c6)cn45)c3c2)cn1` [SCC244], for which the “Efficacy compared with capmatinib and crizotinib” value in data set [2] was “comparable with that of capmatinib at 15 mg/kg and crizotinib at 50 mg/kg”. Further, in data set [3], the Solubility in water entry is on record as “practically insoluble in water”. For the same molecule, the “Biopharmaceutics Classification System (BCS) class” value in data set [3] (poor aqueous solubility but sufficient permeability) was “Class II”. The “Solubility versus pH” value in data set [3] (weak base drug) is reported as “declines greatly when the pH is higher than 1.2”. The Tmax in data set [4] (male, human, plasma, po, 300 mg) is 4 h. In addition, the AUC(0-inf) in data set [4] (male, human, plasma, po, 300 mg, AUC0-inf (geometric mean), single oral 300 mg, fasting, n=17, bioavailability analysis set) came to 25300 ng·h/mL; in data set [4] (male, human, plasma, po, 300 mg, AUC0-inf (geometric mean), single oral 300 mg, high-fat meal, n=17, bioavailability analysis set) it was 59700 ng·h/mL; in data set [4] (male, human, plasma, po, 300 mg, AUC0-inf (geometric mean), single oral 300 mg, low-fat meal, n=17, bioavailability analysis set), 55300 ng·h/mL; in data set [4] (male, human, plasma, po, 300 mg, AUC0-inf, mean (SD), single oral 300 mg, fasting, n=18), 27700 ng·h/mL; in data set [4] (male, human, plasma, po, 300 mg, AUC0-inf, mean (SD), single oral 300 mg, high-fat meal, n=17) it was 65100 ng·h/mL; in data set [4] (male, human, plasma, po, 300 mg, AUC0-inf, mean (SD), single oral 300 mg, low-fat meal, n=18), 60500 ng·h/mL. The AUC(0-t) in data set [4] (male, human, plasma, po, 300 mg, AUC0-t (geometric mean), single oral 300 mg, fasting, n=17, bioavailability analysis set) was determined as 24800 ng·h/mL; in data set [4] (male, human, plasma, po, 300 mg, AUC0-t (geometric mean), single oral 300 mg, high-fat meal, n=17, bioavailability analysis set) it was 58900 ng·h/mL; in data set [4] (male, human, plasma, po, 300 mg, AUC0-t (geometric mean), single oral 300 mg, low-fat meal, n=17, bioavailability analysis set) it was 54300 ng·h/mL; in data set [4] (male, human, plasma, po, 300 mg, AUC0-t, mean (SD), single oral 300 mg, fasting, n=18), 27200 ng·h/mL; in data set [4] (male, human, plasma, po, 300 mg, AUC0-t, mean (SD), single oral 300 mg, high-fat meal, n=17) it was 64100 ng·h/mL; in data set [4] (male, human, plasma, po, 300 mg, AUC0-t, mean (SD), single oral 300 mg, low-fat meal, n=18), 59600 ng·h/mL. Besides, the Cmax turned out to be 824 ng/mL in data set [4] (male, human, plasma, po, 300 mg, Cmax (geometric mean), single oral 300 mg, fasting, n=17, bioavailability analysis set); 1610 ng/mL in data set [4] (male, human, plasma, po, 300 mg, Cmax (geometric mean), single oral 300 mg, high-fat meal, n=17, bioavailability analysis set); 1600 ng/mL in data set [4] (male, human, plasma, po, 300 mg, Cmax (geometric mean), single oral 300 mg, low-fat meal, n=17, bioavailability analysis set); 869 ng/mL in data set [4] (male, human, plasma, po, 300 mg, Cmax, mean (SD), single oral 300 mg, fasting, n=18); 1730 ng/mL in data set [4] (male, human, plasma, po, 300 mg, Cmax, mean (SD), single oral 300 mg, high-fat meal, n=17); 1750 ng/mL in data set [4] (male, human, plasma, po, 300 mg, Cmax, mean (SD), single oral 300 mg, low-fat meal, n=18). In addition, the half-life is 24.7 to 26.1 h in data set [4] (male, human, plasma, po, 300 mg, Mean t1/2 under different meal conditions, single oral 300 mg, low-fat meal, high-fat meal and fasted groups); 26.1 h in data set [4] (male, human, plasma, po, 300 mg, t1/2, mean (SD), single oral 300 mg, fasting, n=18); 24.7 h in data set [4] (male, human, plasma, po, 300 mg, t1/2, mean (SD), single oral 300 mg, high-fat meal, n=17); 25.6 h in data set [4] (male, human, plasma, po, 300 mg, t1/2, mean (SD), single oral 300 mg, low-fat meal, n=18). Moreover, the “%CV (AUC0-inf), inter-subject variability” value in data set [4] (setting [5]) stood at 44.0%; in data set [4] (setting [6]), 35.3%; in data set [4] (setting [7]) it was 31.6%. The “%CV (AUC0-t), inter-subject variability” value in data set [4] (setting [5]) stood at 44.2%; in data set [4] (setting [6]) it was 34.8%; in data set [4] (setting [7]), 31.5%. For the same molecule, the “%CV (Cmax), inter-subject variability” value in data set [4] (setting [5]) came out at 34.3%; in data set [4] (setting [6]), 30.5%; in data set [4] (setting [7]), 30.2%. In addition, the “CL/F, mean (SD)” value in data set [4] (setting [5]) was 12.8 (5.5) L/h; in data set [4] (setting [6]) it was 5.7 L/h and 5.7 (4.2) L/h; in data set [4] (setting [7]), 6.3 L/h and 6.3 (5.8) L/h. The “Tmax, median (range)” value is 4.0 (2.0–12.0) h in data set [4] (setting [6]) and 4.0 (2.0–8.0) h in data set [4] (setting [7]). In addition, the “AUC0-inf geometric mean ratio (90% CI) of high-fat meal vs fasting” value in data set [4] (setting [8]) was 235.9% (207.5–268.3%). For the same molecule, the “AUC0-inf geometric mean ratio (90% CI) of low-fat meal vs fasting” value in data set [4] (setting [8]) is on record as 218.3% (192.0–248.3%). Also, the “AUC0-t geometric mean ratio (90% CI) of high-fat meal vs fasting” value in data set [4] (setting [8]) is given as 237.4% (208.7–270.0%). For the same molecule, the “AUC0-t geometric mean ratio (90% CI) of low-fat meal vs fasting” value in data set [4] (setting [8]) is recorded as 219.2% (192.7–249.3%). In addition, the “Cmax geometric mean ratio (90% CI) of high-fat meal vs fasting” value in data set [4] (setting [8]) was 194.8% (174.3–217.7%). The “Cmax geometric mean ratio (90% CI) of low-fat meal vs fasting” value in data set [4] (setting [8]) was 194.6% (174.1–217.5%). Also, in “Safety evaluation” (all meal conditions), the “Other tolerability assessments (laboratory parameters, vital signs, physical examination, 12-lead ECGs)” value is given as “No clinically significant abnormalities”. The “SAEs or AEs leading to permanent discontinuation” value in “Safety evaluation” (all meal conditions) was “No SAEs or AEs leading to permanent discontinuation were reported”. Also, the “Incidence of AEs (subjects with any AE)” value was 66.7% in the data set “Safety evaluation” (fasted, 12/18 subjects); 70.6% in the data set “Safety evaluation” (high-fat meal, 12/17 subjects); 83.3% in “Safety evaluation” (low-fat meal, 15/18 subjects). In addition, the “Incidence of AE blood fibrinogen decreased” value is recorded as 16.7% (3) in the data set “Safety evaluation” (fasting, n=18); 23.5% (4) in “Safety evaluation” (high-fat meal, n=17); 27.8% (5) in “Safety evaluation” (low-fat meal, n=18). In addition, the “Incidence of AE dizziness” value is reported as 16.7% (3) in “Safety evaluation” (fasting, n=18); 0% (0) in the data set “Safety evaluation” (high-fat meal, n=17); 11.1% (2) in the data set “Safety evaluation” (low-fat meal, n=18). Also, the “Incidence of AE head discomfort” value in “Safety evaluation” (fasting, n=18) is given as 5.6% (1); in “Safety evaluation” (high-fat meal, n=17) it was 11.8% (2); in “Safety evaluation” (low-fat meal, n=18), 11.1% (2). Also, the “Incidence of AE headache” value in “Safety evaluation” (fasting, n=18) was 27.8% (5); in “Safety evaluation” (high-fat meal, n=17), 47.1% (8); in “Safety evaluation” (low-fat meal, n=18), 44.4% (8). Moreover, the “Incidence of AE protein urine presence” value in the data set “Safety evaluation” (fasting, n=18) was 16.7% (3); in the data set “Safety evaluation” (high-fat meal, n=17) it was 0% (0); in the data set “Safety evaluation” (low-fat meal, n=18) it was 5.6% (1). Besides, the “Subjects with a CTCAE grade 2 AE (headache); all other AEs grade 1” value in “Safety evaluation” (low-fat meal) came out at 1 subject.
Turning to `C[C@@H](Oc1cc(-c2cnn(C3CCNCC3)c2)cnc1N)c1c(Cl)ccc(F)c1Cl` [crizotinib], in data set [1], the “Effect of food on bioavailability” value is on record as “unaffected by food”.
On to `CNC(=O)c1cc(Oc2ccc(NC(=O)Nc3ccc(Cl)c(C(F)(F)F)c3)c(F)c2)ccn1` [regorafenib], for which, in data set [1], the “Bioavailability increase with a high-fat meal” value was 48% and the “Bioavailability increase with a low-fat meal” value is given as 36%.
As to `COc1cc2c(Nc3ccc(Br)cc3F)ncnc2cc1OCC1CCN(C)CC1` [vandetanib], the “Effect of food on bioavailability” value in data set [1] was “unaffected by food”.
In the case of `CCCS(=O)(=O)Nc1ccc(F)c(C(=O)c2c[nH]c3ncc(-c4ccc(Cl)cc4)cc23)c1F` [vemurafenib], the “Effect of high-fat meal (increase)” value in data set [1] (960mg single dose) was 3.7 fold.
